# Assay results gathered from unrelated publications.
# Target: 3-phosphoinositide-dependent protein kinase 1 (PDPK1, Homo sapiens, UniProt O15530)
# Residues used in one study (O15530 1-556): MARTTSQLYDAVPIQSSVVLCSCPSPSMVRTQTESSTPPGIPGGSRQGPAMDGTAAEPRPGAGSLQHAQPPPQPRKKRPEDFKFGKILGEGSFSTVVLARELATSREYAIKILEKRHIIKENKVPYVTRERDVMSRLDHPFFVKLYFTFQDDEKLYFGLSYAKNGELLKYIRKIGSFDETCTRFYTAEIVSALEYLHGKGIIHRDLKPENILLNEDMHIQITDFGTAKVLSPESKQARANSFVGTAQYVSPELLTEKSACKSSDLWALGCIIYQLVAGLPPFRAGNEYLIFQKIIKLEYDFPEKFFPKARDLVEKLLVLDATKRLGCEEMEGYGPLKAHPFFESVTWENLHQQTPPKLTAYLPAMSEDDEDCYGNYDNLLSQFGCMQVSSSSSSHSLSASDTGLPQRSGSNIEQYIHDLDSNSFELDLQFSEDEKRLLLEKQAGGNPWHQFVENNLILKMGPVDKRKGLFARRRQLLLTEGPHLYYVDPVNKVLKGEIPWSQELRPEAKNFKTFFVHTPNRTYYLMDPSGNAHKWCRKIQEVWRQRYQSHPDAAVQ
Compound,assay,setting,measurement,result
C#Cc1cnc(Nc2ccnc(CO)c2)nc1Nc1ccccc1S(C)(=O)=NC#N (centres unmarked),cell-free assay,1 µM,remaining signal,100%
CC(C)S(=O)(=O)c1ccc2nccc(Nc3ccc4sc(C5CCCC5)nc4c3)c2c1,"enzyme activity, inhibitor",1 µM,activity vs control,118%
CCCCC(=O)Nc1ccc(-c2ccc3ncn(CCC)c(=O)c3c2)cn1,"binding, competition with immobilised ligand",0.5 µM,remaining binding,100%
Cc1cc(O)c(-c2ccc([C@@H](C)CN(C)C)cc2)c2c1[nH]c(=O)c1sccc12,"enzyme activity, inhibitor",0.1 µM,inhibition,4.15%
C1=C/COCc2cc(ccc2OCCN2CCCC2)Nc2nccc(n2)-c2cccc(c2)COC/1,binding,0.1 µM,remaining binding,100%
C[C@H]1CC[C@H](n2c3cnccc3c3cnc(Nc4ccc5c(n4)CCN(C(=O)CO)C5)nc32)CC1,cell-free assay,1 µM,remaining signal,100%
COc1ccc2oc(-c3ccc4nc(N)oc4c3)c/c(=N\c3ccccc3NC(=O)CCN)c2c1,binding,1 µM,remaining binding,100%
C=CC(=O)N1CCC([C@@H]2CCNc3c(C(N)=O)c(-c4ccc(Oc5ccccc5)cc4)nn32)CC1,"enzyme activity, inhibitor",1 µM,inhibition,18%
N#Cc1ccc(NC(=O)Nc2ccccc2)cc1,"cell-free assay, competition with immobilised ligand",25 µM,remaining binding,100%
CO[C@@H]1[C@H](N(C)C(=O)c2ccccc2)C[C@H]2O[C@]1(C)n1c3ccccc3c3c4c(c5c6ccccc6n2c5c31)C(=O)NC4,"enzyme activity, inhibitor",1 µM,inhibition,73%
CN1CCN(C(=O)c2ccc(NC(=O)Nc3ccc(N(C)c4ccnc(Nc5ccc(CS(C)(=O)=O)cc5)n4)cc3)cc2)CC1,binding,1 µM,remaining binding,68%
